{"source": "ChEMBL document CHEMBL4049440", "about": "“First Dual Inhibitors of Steroid Sulfatase (STS) and 17β-Hydroxysteroid Dehydrogenase Type 1 (17β-HSD1): Designed Multiple Ligands as Novel Potential Therapeutics for Estrogen-Dependent Diseases” (J Med Chem, 2017)", "key": {"Steryl-sulfatase [1]": {"biological_target": "T1, Steryl-sulfatase (Homo sapiens, UniProt P08842)", "T1 sequence (P08842 whole entry)": "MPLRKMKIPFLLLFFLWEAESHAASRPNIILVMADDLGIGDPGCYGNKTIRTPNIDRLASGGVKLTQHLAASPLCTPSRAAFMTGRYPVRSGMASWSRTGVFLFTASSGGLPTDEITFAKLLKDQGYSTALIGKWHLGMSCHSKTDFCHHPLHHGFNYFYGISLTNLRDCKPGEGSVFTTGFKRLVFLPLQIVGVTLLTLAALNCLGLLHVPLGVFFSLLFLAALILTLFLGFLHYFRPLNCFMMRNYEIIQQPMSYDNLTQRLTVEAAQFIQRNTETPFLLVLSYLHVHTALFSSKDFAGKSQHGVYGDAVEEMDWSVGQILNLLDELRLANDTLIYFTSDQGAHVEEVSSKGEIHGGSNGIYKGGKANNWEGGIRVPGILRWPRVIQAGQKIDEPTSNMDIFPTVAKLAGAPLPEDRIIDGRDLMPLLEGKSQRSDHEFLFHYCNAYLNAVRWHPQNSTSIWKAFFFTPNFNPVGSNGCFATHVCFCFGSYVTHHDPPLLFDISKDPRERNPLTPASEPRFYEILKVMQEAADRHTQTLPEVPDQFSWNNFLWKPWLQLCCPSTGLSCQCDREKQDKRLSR", "experiment": "Inhibition of human placental microsomal STS assessed as formation of E1 preincubated for 30 mins followed by addition of E1S as substrate measured after 20 mins by ELISA", "summary_of_the_method": "(§1)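 Human placental STS incubated with estrone sulfate (E1S) as substrate in the presence of inhibitor; estrone (E1) formed was quantified by ELISA.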"}, "[2]": {"biological_target": "T2, 17-beta-hydroxysteroid dehydrogenase type 1 (Homo sapiens, UniProt P14061)", "T2 sequence (P14061 whole entry)": "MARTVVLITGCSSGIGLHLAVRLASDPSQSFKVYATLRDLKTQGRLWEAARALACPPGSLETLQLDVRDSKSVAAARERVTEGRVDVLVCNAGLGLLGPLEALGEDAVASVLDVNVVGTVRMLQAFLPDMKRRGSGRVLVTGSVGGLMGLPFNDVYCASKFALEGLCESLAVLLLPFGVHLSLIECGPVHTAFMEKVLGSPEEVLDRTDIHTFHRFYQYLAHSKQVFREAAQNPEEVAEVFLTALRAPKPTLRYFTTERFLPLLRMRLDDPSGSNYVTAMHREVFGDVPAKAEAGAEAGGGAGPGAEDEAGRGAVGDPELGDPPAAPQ", "experiment": "Inhibition of human placental cytosolic 17beta-HSD1 using [3H]-E1/E1 substrate and NADH after 10 mins by HPLC based radio-detection method", "summary_of_the_method": "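Cell-free assay with the cytosolic fraction of human placenta as the 17β-HSD1 source and radiolabeled E1 as substrate, with test compound present.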"}, "[3]": {"experiment": "Drug degradation in Tris-HCl buffer assessed as formation of metabolite containing phenolic OH-group by measuring remaining parent compound levels at pH 7.2 after 30 mins", "summary_of_the_method": "(§2)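 Compound incubated in 20 mM Tris-HCl buffer, pH 7.2, at 37 °C for 30 min. Remaining parent compound was measured, with sulfamate cleavage to the phenolic OH product monitored.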"}, "[4]": {"experiment": "Selectivity factor, ratio of IC50 for human placental microsomal 17beta-HSD2 cells to IC50 for human placental cytosolic 17beta-HSD1"}, "[5]": {"biological_target": "T3, 17-beta-hydroxysteroid dehydrogenase type 2 (Homo sapiens, UniProt P37059)", "T3 sequence (P37059 whole entry)": "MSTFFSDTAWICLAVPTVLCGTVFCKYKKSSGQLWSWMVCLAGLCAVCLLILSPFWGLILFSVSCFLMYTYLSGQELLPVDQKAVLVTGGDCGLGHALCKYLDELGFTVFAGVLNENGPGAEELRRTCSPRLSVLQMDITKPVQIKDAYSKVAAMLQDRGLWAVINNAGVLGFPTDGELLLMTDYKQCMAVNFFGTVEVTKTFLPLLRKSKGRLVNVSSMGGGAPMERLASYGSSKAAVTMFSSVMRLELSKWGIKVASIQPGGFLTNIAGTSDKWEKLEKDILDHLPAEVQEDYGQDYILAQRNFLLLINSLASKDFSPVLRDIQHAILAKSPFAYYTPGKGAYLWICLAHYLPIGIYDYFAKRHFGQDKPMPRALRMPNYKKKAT", "experiment": "Inhibition of human placental microsomal 17beta-HSD2 using [3H]-E2/E2 substrate and NAD+ after 20 mins by HPLC based radio-detection method"}, "Steryl-sulfatase [6]": {"biological_target": "T1, Steryl-sulfatase", "experiment": "Inhibition of STS in human T47D cells preincubated for 1 hr followed by addition of [3H]-E1S/E1S as substrate measured after 24 hrs by HPLC based radio-detection method", "assay_type": "cell-based"}, "[7]": {"biological_target": "T2, 17-beta-hydroxysteroid dehydrogenase type 1", "experiment": "Inhibition of 17beta-HSD1 in human T47D cells preincubated for 1 hr followed by addition of [3H]-E1/E1 as substrate measured after 30 mins by HPLC based radio-detection method", "assay_type": "cell-based"}, "Steryl-sulfatase [8]": {"biological_target": "T1, Steryl-sulfatase", "experiment": "Irreversible inhibition of STS in human T47D cells preincubated for 2 hrs followed by compound washout and addition of [3H]-E1S/E1S as substrate measured after 24 hrs by HPLC based radio-detection method", "assay_type": "cell-based"}, "T47D": {"tested_on": "T47D", "experiment": "Antiproliferative activity against E1S/E1-stimulated human T47D cells assessed as reduction in cell viability measured after 7 days after MTT assay", "assay_type": "functional, cell-based"}, "[9]": {"experiment": "Stability of the compound in Tris-HCl buffer at pH 7.2 after 30 mins", "assay_type": "physicochemical", "conditions": "pH 7.2, 0.5 h", "summary_of_the_method": "as §2"}, "[10]": {"biological_target": "T4, Steryl-sulfatase (Homo sapiens) (UniProt P08842)", "T4 sequence (whole entry)": "T1 sequence (P08842 whole entry)", "experiment": "Inhibition of human placental microsomal STS assessed as formation of E1 at 1 uM preincubated for 30 mins followed by addition of E1S as substrate measured after 20 mins by ELISA", "summary_of_the_method": "as §1"}}}
{"smiles": "NS(=O)(=O)Oc1ccc(-c2ccc(C(=O)c3c(F)ccc(O)c3F)s2)c(F)c1F", "values": [{"measurement": "IC50", "setting": "Steryl-sulfatase [1]", "value": 105, "unit": "nM"}, {"measurement": "IC50", "setting": "[2]", "value": 2.7, "unit": "nM"}, {"measurement": "Stability", "setting": "[3]", "value": 28, "unit": "%"}, {"measurement": "Ratio IC50", "setting": "[4]", "value": 8.6}, {"measurement": "IC50", "setting": "[5]", "value": 23.2, "unit": "nM"}]}
{"smiles": "NS(=O)(=O)Oc1ccc(-c2ccc(C(=O)c3c(F)ccc(O)c3F)s2)c(Cl)c1", "values": [{"measurement": "IC50", "setting": "Steryl-sulfatase [1]", "value": 19.4, "unit": "nM"}, {"measurement": "IC50", "setting": "[2]", "value": 10.2, "unit": "nM"}, {"measurement": "IC50", "setting": "Steryl-sulfatase [6]", "value": 3.4, "unit": "nM"}, {"measurement": "IC50", "setting": "[7]", "value": 60.9, "unit": "nM"}, {"measurement": "IC50", "setting": "Steryl-sulfatase [8]", "value": 3.9, "unit": "nM"}, {"measurement": "Activity", "setting": "T47D", "value": "Dose-dependent effect"}, {"measurement": "Stability", "setting": "[9]", "value": "Stable"}, {"measurement": "Ratio IC50", "setting": "[4]", "value": 1.9}, {"measurement": "IC50", "setting": "[5]", "value": 19.1, "unit": "nM"}]}
{"smiles": "NS(=O)(=O)Oc1ccc(-c2ccc(C(=O)c3c(F)ccc(O)c3F)s2)c(F)c1", "values": [{"measurement": "IC50", "setting": "Steryl-sulfatase [1]", "value": 19.5, "unit": "nM"}, {"measurement": "IC50", "setting": "[2]", "value": 12.2, "unit": "nM"}, {"measurement": "IC50", "setting": "Steryl-sulfatase [6]", "value": 2.1, "unit": "nM"}, {"measurement": "IC50", "setting": "[7]", "value": 42.1, "unit": "nM"}, {"measurement": "IC50", "setting": "Steryl-sulfatase [8]", "value": 3.1, "unit": "nM"}, {"measurement": "Activity", "setting": "T47D", "value": "Dose-dependent effect"}, {"measurement": "Stability", "setting": "[9]", "value": "Stable"}, {"measurement": "Ratio IC50", "setting": "[4]", "value": 1.8}, {"measurement": "IC50", "setting": "[5]", "value": 22.2, "unit": "nM"}]}
{"smiles": "NS(=O)(=O)Oc1cccc(-c2ccc(C(=O)c3c(F)ccc(O)c3F)s2)c1", "values": [{"measurement": "IC50", "setting": "[2]", "value": 2.2, "unit": "nM"}, {"measurement": "inhibition", "setting": "[10]", "value": "< 10", "unit": "%"}, {"measurement": "Stability", "setting": "[9]", "value": "Stable"}, {"measurement": "Ratio IC50", "setting": "[4]", "value": 14.2}, {"measurement": "IC50", "setting": "[5]", "value": 31.3, "unit": "nM"}]}
{"smiles": "NS(=O)(=O)Oc1ccc(-c2ccc(C(=O)c3c(F)ccc(O)c3F)s2)cc1", "values": [{"measurement": "IC50", "setting": "[2]", "value": 3.4, "unit": "nM"}, {"measurement": "inhibition", "setting": "[10]", "value": "< 10", "unit": "%"}, {"measurement": "Stability", "setting": "[9]", "value": "Stable"}, {"measurement": "Ratio IC50", "setting": "[4]", "value": 8.2}, {"measurement": "IC50", "setting": "[5]", "value": 28, "unit": "nM"}]}
{"smiles": "NS(=O)(=O)Oc1ccc(-c2ccc(C(=O)c3c(F)ccc(O)c3F)s2)c(F)c1Cl", "values": [{"measurement": "IC50", "setting": "Steryl-sulfatase [1]", "value": 244, "unit": "nM"}, {"measurement": "IC50", "setting": "[2]", "value": 1.4, "unit": "nM"}, {"measurement": "Stability", "setting": "[3]", "value": 22, "unit": "%"}, {"measurement": "Ratio IC50", "setting": "[4]", "value": 13.2}, {"measurement": "IC50", "setting": "[5]", "value": 18.4, "unit": "nM"}]}
{"smiles": "NS(=O)(=O)Oc1cccc(-c2ccc(C(=O)c3c(F)ccc(O)c3F)s2)c1F", "values": [{"measurement": "IC50", "setting": "Steryl-sulfatase [1]", "value": 123, "unit": "nM"}, {"measurement": "IC50", "setting": "[2]", "value": 7.1, "unit": "nM"}, {"measurement": "Stability", "setting": "[9]", "value": "Stable"}, {"measurement": "Ratio IC50", "setting": "[4]", "value": 2.5}, {"measurement": "IC50", "setting": "[5]", "value": 17.4, "unit": "nM"}]}
